As a reminder, the inhibition is the change of the read-out against control, counted positive when it falls. Usually IC50 stands for the concentration at which inhibition is half-maximal.

Test [1] concerns Tyrosine-protein kinase ABL1 (Homo sapiens), P00519 [T315I]. In words: Inhibition of nonphosphorylated ABL1 T315I mutant (unknown origin) at 1 uM by Ambit Kinomescan binding assay relative to control.
Test [2] addresses T1, Dual specificity mitogen-activated protein kinase kinase 4 (Homo sapiens) (UniProt P45985).
T1 sequence (whole entry): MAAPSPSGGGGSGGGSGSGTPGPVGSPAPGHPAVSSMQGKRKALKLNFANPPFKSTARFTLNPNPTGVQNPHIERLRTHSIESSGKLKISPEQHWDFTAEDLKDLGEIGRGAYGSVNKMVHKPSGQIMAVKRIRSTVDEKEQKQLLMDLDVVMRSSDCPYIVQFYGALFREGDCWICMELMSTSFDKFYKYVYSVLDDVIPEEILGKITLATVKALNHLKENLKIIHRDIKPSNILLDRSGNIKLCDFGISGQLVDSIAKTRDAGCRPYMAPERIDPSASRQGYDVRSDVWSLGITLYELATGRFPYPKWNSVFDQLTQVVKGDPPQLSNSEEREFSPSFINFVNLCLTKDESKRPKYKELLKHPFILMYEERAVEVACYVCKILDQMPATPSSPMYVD
In words: Inhibition of MEK4 (unknown origin) at 1 uM by Ambit Kinomescan binding assay relative to control; values are per cent of control.

Test [3] has as its target Ribosomal protein S6 kinase alpha-2 (Homo sapiens) (UniProt Q15349). The experiment in a line: Inhibition of C-terminal RSK3 kinase domain 2 (unknown origin) at 1 uM by Ambit Kinomescan binding assay relative to control. The gist of the method: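 In vitro ATP-site competition binding assay against a panel of over 420 kinases (KinomeScan), with compound tested at 10 or 1 μM.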

For another test, the system named is BaF3. The experiment in a line: Antiproliferative activity against parental mouse BaF3 cells assessed reduction in cell viability measured after 48 hrs by Celltiter-glo assay. The settings on record: BaF3, 48 h. Type of test: functional, cell-based. A general note: In ATP-based viability assays light output follows the ATP content of the culture.
The target in test [4] is T2, Serine/threonine-protein kinase D3 (Homo sapiens) (UniProt O94806).
T2 sequence (whole entry): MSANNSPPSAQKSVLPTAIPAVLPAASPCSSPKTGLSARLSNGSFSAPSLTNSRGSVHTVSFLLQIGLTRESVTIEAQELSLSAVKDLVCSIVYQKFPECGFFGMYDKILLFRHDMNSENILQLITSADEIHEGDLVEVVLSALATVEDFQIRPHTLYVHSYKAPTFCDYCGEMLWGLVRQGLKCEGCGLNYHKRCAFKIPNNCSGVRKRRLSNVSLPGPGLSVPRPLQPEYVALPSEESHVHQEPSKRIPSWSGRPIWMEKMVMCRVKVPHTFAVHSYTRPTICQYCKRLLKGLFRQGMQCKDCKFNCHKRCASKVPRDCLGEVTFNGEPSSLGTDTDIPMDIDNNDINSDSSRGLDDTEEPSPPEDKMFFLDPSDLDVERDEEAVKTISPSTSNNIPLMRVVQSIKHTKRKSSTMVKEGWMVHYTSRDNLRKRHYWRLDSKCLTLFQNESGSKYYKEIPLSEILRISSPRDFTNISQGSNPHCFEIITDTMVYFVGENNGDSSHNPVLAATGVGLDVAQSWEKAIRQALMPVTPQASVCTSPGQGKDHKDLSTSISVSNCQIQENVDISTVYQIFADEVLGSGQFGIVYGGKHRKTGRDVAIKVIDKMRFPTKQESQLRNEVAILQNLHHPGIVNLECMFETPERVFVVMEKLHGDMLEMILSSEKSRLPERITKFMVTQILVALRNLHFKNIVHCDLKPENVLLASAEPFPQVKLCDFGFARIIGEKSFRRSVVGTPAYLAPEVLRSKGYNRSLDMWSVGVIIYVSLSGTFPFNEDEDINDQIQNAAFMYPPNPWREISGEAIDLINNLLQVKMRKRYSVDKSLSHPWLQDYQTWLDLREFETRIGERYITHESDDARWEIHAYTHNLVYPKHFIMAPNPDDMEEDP
The experiment in a line: Inhibition of PKD3 Lys2 labeling site in human A-375 cells at 0.5 uM by KiNativ Profiling analysis relative to control. The format is cell-based.

For test [5], the target named is Cyclin-dependent kinase 5 (Homo sapiens) (UniProt Q00535). The experiment in a line: Inhibition of CDK5 Lys1 labeling site in human A-375 cells at 0.05 uM by KiNativ Profiling analysis relative to control. The format is cell-based.
Chain of Cyclin-dependent kinase 5 (Homo sapiens) (Q00535 whole entry, looked up): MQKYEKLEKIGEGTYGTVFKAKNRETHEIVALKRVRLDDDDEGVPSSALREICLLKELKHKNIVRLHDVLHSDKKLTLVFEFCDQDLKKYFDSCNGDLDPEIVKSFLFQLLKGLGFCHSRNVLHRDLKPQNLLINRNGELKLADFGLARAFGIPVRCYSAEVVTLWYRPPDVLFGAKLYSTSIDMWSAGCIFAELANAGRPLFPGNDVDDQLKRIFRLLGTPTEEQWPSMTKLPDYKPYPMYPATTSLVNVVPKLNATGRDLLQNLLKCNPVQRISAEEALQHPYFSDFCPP
For test [6], the target named is T3, Serine/threonine-protein kinase LATS1 (Homo sapiens) (UniProt O95835).
T3 sequence (whole entry): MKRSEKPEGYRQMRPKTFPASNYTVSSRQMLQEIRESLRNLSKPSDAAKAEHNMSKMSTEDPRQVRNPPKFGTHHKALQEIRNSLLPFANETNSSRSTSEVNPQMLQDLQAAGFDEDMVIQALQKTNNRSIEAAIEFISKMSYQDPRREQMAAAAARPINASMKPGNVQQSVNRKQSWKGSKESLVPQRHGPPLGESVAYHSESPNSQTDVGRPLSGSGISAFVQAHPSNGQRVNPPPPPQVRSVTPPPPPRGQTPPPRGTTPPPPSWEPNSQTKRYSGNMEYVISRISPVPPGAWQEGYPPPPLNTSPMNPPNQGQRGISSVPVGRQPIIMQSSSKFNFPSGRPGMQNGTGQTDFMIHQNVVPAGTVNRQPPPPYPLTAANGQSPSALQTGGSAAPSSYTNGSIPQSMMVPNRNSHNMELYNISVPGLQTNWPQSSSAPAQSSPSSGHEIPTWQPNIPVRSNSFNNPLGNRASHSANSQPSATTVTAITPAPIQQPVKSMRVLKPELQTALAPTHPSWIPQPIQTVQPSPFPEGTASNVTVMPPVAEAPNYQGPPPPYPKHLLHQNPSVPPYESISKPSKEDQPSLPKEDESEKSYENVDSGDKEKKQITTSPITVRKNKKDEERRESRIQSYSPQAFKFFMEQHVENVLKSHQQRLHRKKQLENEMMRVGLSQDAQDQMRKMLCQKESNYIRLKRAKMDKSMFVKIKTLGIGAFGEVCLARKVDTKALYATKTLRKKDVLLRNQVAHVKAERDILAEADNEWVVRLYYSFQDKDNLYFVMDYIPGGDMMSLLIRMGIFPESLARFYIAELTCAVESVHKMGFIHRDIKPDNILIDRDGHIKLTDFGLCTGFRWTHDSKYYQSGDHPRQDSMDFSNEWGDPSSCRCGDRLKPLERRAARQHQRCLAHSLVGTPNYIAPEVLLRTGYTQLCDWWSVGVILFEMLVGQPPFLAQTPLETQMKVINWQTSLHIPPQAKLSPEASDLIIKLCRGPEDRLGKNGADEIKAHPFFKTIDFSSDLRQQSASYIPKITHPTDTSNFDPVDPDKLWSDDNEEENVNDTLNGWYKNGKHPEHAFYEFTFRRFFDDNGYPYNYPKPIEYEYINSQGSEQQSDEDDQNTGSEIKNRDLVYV
In words: Inhibition of LATS1 Lys2 labeling site in human A-375 cells at 0.05 uM by KiNativ Profiling analysis relative to control. The format is cell-based.

Chain of Ribosomal protein S6 kinase alpha-2 (Homo sapiens) (Q15349 whole entry, the tested form may be a part): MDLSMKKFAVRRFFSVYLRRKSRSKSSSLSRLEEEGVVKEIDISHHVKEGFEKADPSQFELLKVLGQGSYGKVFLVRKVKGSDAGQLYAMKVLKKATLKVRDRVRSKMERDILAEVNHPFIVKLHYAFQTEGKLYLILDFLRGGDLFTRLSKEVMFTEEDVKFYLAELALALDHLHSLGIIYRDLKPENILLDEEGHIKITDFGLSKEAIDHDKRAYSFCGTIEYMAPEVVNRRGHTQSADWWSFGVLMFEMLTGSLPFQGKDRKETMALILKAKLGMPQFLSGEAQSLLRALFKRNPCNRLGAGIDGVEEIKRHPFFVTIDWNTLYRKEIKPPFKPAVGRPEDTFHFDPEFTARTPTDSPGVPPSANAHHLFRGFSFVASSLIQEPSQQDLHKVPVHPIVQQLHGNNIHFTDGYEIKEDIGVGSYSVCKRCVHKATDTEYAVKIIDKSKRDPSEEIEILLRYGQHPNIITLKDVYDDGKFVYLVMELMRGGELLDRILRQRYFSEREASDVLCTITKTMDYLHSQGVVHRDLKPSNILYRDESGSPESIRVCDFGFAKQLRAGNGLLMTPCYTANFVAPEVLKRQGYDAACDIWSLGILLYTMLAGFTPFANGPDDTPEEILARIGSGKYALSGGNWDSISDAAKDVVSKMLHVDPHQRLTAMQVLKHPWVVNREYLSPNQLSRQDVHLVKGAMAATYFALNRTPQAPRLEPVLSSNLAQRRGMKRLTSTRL

Take `CCN1CCN(Cc2ccc(NC(=O)c3ccc(C)c(/C=C/c4cnc5[nH]ccc5c4OC)c3)cc2C(F)(F)F)CC1`: the inhibition in test [1] was 11%; in test [3], 67%; in test [4], -8.8%. For the same molecule, the residual activity in test [2] was determined as 100%. Also, the IC50 with BaF3 worked out at 4.02 µM.

As for `CCN1CCN(Cc2ccc(NC(=O)c3ccc(C)c(Oc4ccnc5[nH]ccc45)c3)cc2C(F)(F)F)CC1`, the inhibition in test [5] amounted to 16.5%; in test [6] it was 14.5%.

The values are drawn from ChEMBL document CHEMBL5696442, “Discovery of type II inhibitors of TGFβ-activated kinase 1 (TAK1) and mitogen-activated protein kinase kinase kinase kinase 2 (MAP4K2)” (J Med Chem, 2015).
